The text below walks through data of ChEMBL document CHEMBL3865797, “Design, synthesis and biological evaluation of berberine-benzimidazole hybrids as new type of potentially DNA-targeting antimicrobial agents” (Eur J Med Chem, 2016).

The source made the active and inactive calls. No cut-off for these calls is given here.

What is called MIC is the lowest concentration found to suppress growth. High values mean weaker potency, low ones greater potency. The term MIC80 denotes an inhibitory concentration at the 80% level, which refers to growth in some studies and to a panel of isolates in others. High values mean lower susceptibility, low ones higher susceptibility.

Assay [1] concerns Staphylococcus aureus. Nature of the assay: Antibacterial activity against Staphylococcus aureus ATCC 25923 measured after 24 hrs by two-fold serial dilution method. In kind it is functional. Conditions: ATCC 25923, 24 h. Summed up:
(§1)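 MIC by two-fold serial broth microdilution in 96-well plates, following NCCLS recommendations. Chloromycin, norfloxacin and fluconazole serve as reference drugs. The MIC is read as the lowest concentration that inhibits growth, in µg/mL.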

Assay [2] relates to Staphylococcus aureus. In words: Antibacterial activity against methicillin-resistant Staphylococcus aureus N315 measured after 24 hrs by two-fold serial dilution method. In kind it is functional. Conditions: N315, 24 h. Summed up: (§2)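 Two-fold serial dilution in 96-well microtest plates following NCCLS guidance (micro broth dilution). Chloromycin and norfloxacin serve as positive controls. MIC is reported in µg/mL.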

A further assay relates to Bacillus subtilis. Nature of the assay: Antibacterial activity against Bacillus subtilis measured after 24 hrs by two-fold serial dilution method. Format: functional. Summed up:
as §1

In a further assay the test system is Micrococcus luteus. Nature of the assay: Antibacterial activity against Micrococcus luteus ATCC 4698 measured after 24 hrs by two-fold serial dilution method. Format: functional. As to conditions: NCTC 2665, 24 h. The gist of the method: as §1
A further assay relates to Proteus vulgaris. In words: Antibacterial activity against Bacillus proteus ATCC 13315 measured after 24 hrs by two-fold serial dilution method. In kind it is functional. As to conditions: ATCC 13315, 24 h. Summed up: as §1
The subject of assay [3] is Escherichia coli. Nature of the assay: Antibacterial activity against Escherichia coli JM109 measured after 24 hrs by two-fold serial dilution method. As to conditions: JM109, 24 h. In kind it is functional. Summed up:
as §1

A further assay has as its system Pseudomonas aeruginosa. In words: Antibacterial activity against Pseudomonas aeruginosa measured after 24 hrs by two-fold serial dilution method. Format: functional. Summed up:
as §1

Another assay concerns Salmonella typhi. In words: Antibacterial activity against Salmonella typhi measured after 24 hrs by two-fold serial dilution method. In kind it is functional, Salmonella enterica subsp. enterica serovar Typhi. As to conditions: Salmonella enterica. The gist of the method: as §2
The next assay relates to Candida albicans. In words: Antifungal activity against Candida albicans ATCC 76615 measured after 24 hrs by two-fold serial dilution method. Format: functional. As to conditions: ATCC 76615, 24 h. Summed up:
as §1

The nature of assay [4]: Antifungal activity against Candida utilis measured after 24 hrs by two-fold serial dilution method. In kind it is functional. As to conditions: Cyberlindnera jadinii. Summed up: as §1
Assay [5] is described as follows: Antifungal activity against Saccharomyces cerevisiae measured after 24 hrs by two-fold serial dilution method. In kind it is functional. The gist of the method:
as §1

In the next assay the test system is Aspergillus flavus. In words: Antifungal activity against Aspergillus flavus measured after 24 hrs by two-fold serial dilution method. Format: functional. Summed up:
as §1

Assay [6] deals with Escherichia coli. In words: Induction of Escherichia coli supercoiled pET-28a DNA cleavage measured at 0.1 mM after 5 hrs by agarose gel electrophoresis method.
Assay [7] concerns Staphylococcus aureus. Nature of the assay: Induction of membrane permeabilization in methicillin-resistant Staphylococcus aureus N315 at 12 times MIC by propidium iodide staining-based fluorescence analysis. Format: functional. Summed up: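 Cells are exposed to the agent at 12 × MIC, then stained with propidium iodide. The dye enters only cells with compromised membranes and fluoresces on binding DNA, so fluorescence serves as the permeabilization read-out.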

For assay [8], the system named is Escherichia coli. In words: Induction of membrane permeabilization in Escherichia coli DH52 at 12 times MIC by propidium iodide staining-based fluorescence analysis. In kind it is functional. The gist of the method: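 Propidium iodide uptake measured by fluorescence in E. coli DH52 exposed to agent at 12 × MIC. The dye enters bacteria with compromised membranes and fluoresces on binding DNA.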

The species entered for assay [9] is Bos taurus. In words: Binding affinity to calf thymus DNA assessed as hypochromic effect by UV-vis spectroscopy.
Assay [10] is filed under the species Bos taurus. In words: Binding affinity to calf thymus DNA assessed as increase in maximum absorption peak at 260 nm by UV-vis spectroscopy. Summed up:
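Absorption spectra of DNA recorded at pH 7.4 and 298 K with increasing concentrations of added agent. Absorbance at 260 nm of the complex is compared with the summed absorbance of free DNA and free agent.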

The species named for assay [11] is Bos taurus. Nature of the assay: Binding affinity to calf thymus DNA by UV-vis spectroscopy.
The species entered for assay [12] is Bos taurus. In words: Binding affinity to calf thymus DNA assessed as DNA intercalation by neutral red dye based UV-vis spectroscopy.

As for `CCCCCCCn1c(COc2c(OC)ccc3cc4[n+](cc23)CCc2cc3c(cc2-4)OCO3)nc2ccccc21.[Cl-]`, the minimum inhibitory concentration (MIC) in the assay with Staphylococcus aureus [1] is 4 µg/mL; with Staphylococcus aureus [2] it was 8 µg/mL; against Bacillus subtilis, 32 µg/mL; against Micrococcus luteus it was 64 µg/mL; with Proteus vulgaris, 512 µg/mL; against Escherichia coli [3] it was 4 µg/mL. Also, the MIC in the assay with Pseudomonas aeruginosa came to 16 µg/mL; in the assay with Salmonella typhi, 2 µg/mL. In addition, the MIC80 was 4 µg/mL in the assay with Candida albicans, 8 µg/mL in assay [4], 512 µg/mL in [5] and 32 µg/mL with Aspergillus flavus. The Activity result in the assay with Escherichia coli [6] and in the assay listed under Bos taurus [10] was “Dose-dependent effect” each time. The result in the assay on Staphylococcus aureus [7], in the assay on Escherichia coli [8], in the assay listed under Bos taurus [9] and in the assay filed under Bos taurus [12] was Active. This molecule had a K in the assay filed under Bos taurus [11] of 4.12 ×10⁴ L/mol.
In the case of `CCCCCCCCCCCCCCCCn1c(COc2c(OC)ccc3cc4[n+](cc23)CCc2cc3c(cc2-4)OCO3)nc2ccccc21.[Cl-]`, the minimum inhibitory concentration (MIC) was 256 µg/mL in the assay with Staphylococcus aureus [1]; 256 µg/mL in the assay on Staphylococcus aureus [2]; 512 µg/mL with Bacillus subtilis; 128 µg/mL in the assay with Micrococcus luteus; 512 µg/mL against Proteus vulgaris; 64 µg/mL with Escherichia coli [3]. Moreover, the MIC in the assay on Pseudomonas aeruginosa and against Salmonella typhi was 128 µg/mL throughout. For the same molecule, the MIC80 came to 64 µg/mL with Candida albicans, 128 µg/mL in assay [4], 512 µg/mL in assay [5] and 128 µg/mL against Aspergillus flavus.
As for `COc1ccc2cc3[n+](cc2c1OCc1nc2ccccc2n1Cc1ccc(Cl)cc1)CCc1cc2c(cc1-3)OCO2.[Cl-]`, the MIC in the assay with Staphylococcus aureus [1] amounted to 32 µg/mL; with Staphylococcus aureus [2], 512 µg/mL; in the assay on Bacillus subtilis, 512 µg/mL; against Micrococcus luteus, 8 µg/mL; against Proteus vulgaris it was 8 µg/mL; against Escherichia coli [3] it was 2 µg/mL. For the same molecule, the MIC with Pseudomonas aeruginosa is 512 µg/mL; against Salmonella typhi, 2 µg/mL. Moreover, the MIC80 against Candida albicans is 512 µg/mL; in assay [4] it was 4 µg/mL; in assay [5], 512 µg/mL; in the assay with Aspergillus flavus it was 4 µg/mL.
Consider `COc1ccc2cc3[n+](cc2c1OCc1nc2ccccc2n1Cc1cccc(F)c1)CCc1cc2c(cc1-3)OCO2.[Cl-]`, for which the MIC in the assay with Staphylococcus aureus [1] amounted to 512 µg/mL; in the assay with Staphylococcus aureus [2], 512 µg/mL; against Bacillus subtilis, 512 µg/mL; in the assay on Micrococcus luteus, 16 µg/mL; against Proteus vulgaris it was 128 µg/mL; in the assay on Escherichia coli [3], 512 µg/mL. Further, the minimal inhibitory concentration (MIC) against Pseudomonas aeruginosa and against Salmonella typhi was 256 µg/mL throughout. Further, the MIC80 stood at 512 µg/mL in the assay with Candida albicans, 8 µg/mL in assay [4], 256 µg/mL in assay [5] and 32 µg/mL in the assay on Aspergillus flavus.
For `COc1ccc2cc3[n+](cc2c1OCc1nc2ccccc2[nH]1)CCc1cc2c(cc1-3)OCO2.[Cl-]`, the MIC against Staphylococcus aureus [1] turned out to be 512 µg/mL; against Staphylococcus aureus [2], 256 µg/mL; against Bacillus subtilis, 512 µg/mL; with Micrococcus luteus it was 32 µg/mL; against Proteus vulgaris it was 256 µg/mL; with Escherichia coli [3] it was 512 µg/mL. For the same molecule, the results for the MIC against Pseudomonas aeruginosa and in the assay on Salmonella typhi were 256 µg/mL and 16 µg/mL, respectively. The MIC80 is 256 µg/mL in the assay on Candida albicans, 64 µg/mL in assay [4], 512 µg/mL in [5] and 32 µg/mL with Aspergillus flavus.
